# Source: PubChem BioAssay
# KCNK9 inh: inhibitors of human KCNK9 two-pore domain potassium channel. actives 1.2% (n = 310,000). Q9NPC2. B-score at 10 µM. HEK293 KCNK9, FluxOR thallium flux fluorescence; hits give low values;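 active = ratio B-score over 3 SD below the library mean, with starting fluorescence within 5 SD of its mean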;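 also: negative B-score means less thallium flux so channel inhibition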
# KCC2 mod: modulates chloride dependent transport by human KCC2; KCC2 cells, thallium flux FluoZin-2 fluorescence; B-score of Tl+ flux slope (higher = more flux/activation; lower = inhibition) at 10 µM; actives 2.2% (n = 190,000); Q9H2X9;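 active = thallium flux slope and its plate-corrected score both differing from the plate sample mean at a set confidence after two filtering rounds, in either direction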;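 also: slope of fluorescence scaled to starting intensity during 10 to 20 s after thallium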
# KCNQ1 block: blocks the human KCNQ1 potassium channel; CHO-K1 KCNQ1, FluxOR thallium flux fluorescence; hits give high values; P51787; actives 1.3% (n = 310,000); B-score at 10 µM;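 active = compounds whose thallium flux B-score, printed positive for inhibition, exceeds three library SD while starting fluorescence stays within three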;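 also: channel opened by potassium depolarization with thallium stimulus after 20 min compound exposure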
# KCNK3 inh: human KCNK3 channel inhibition, primary screen; O14649; CHO-KCNK3 thallium flux, FluxOR fluorescence; hits give low values; B-score at 10 µM; actives 0.84% (n = 340,000); AID 602410;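 active = B-score under library mean minus 4 SD, starting fluorescence ratio at most library mean plus 5 SD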;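 also: more negative B-score means stronger inhibition of thallium flux through KCNK3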
# Target sequence (O14649 whole entry, looked up): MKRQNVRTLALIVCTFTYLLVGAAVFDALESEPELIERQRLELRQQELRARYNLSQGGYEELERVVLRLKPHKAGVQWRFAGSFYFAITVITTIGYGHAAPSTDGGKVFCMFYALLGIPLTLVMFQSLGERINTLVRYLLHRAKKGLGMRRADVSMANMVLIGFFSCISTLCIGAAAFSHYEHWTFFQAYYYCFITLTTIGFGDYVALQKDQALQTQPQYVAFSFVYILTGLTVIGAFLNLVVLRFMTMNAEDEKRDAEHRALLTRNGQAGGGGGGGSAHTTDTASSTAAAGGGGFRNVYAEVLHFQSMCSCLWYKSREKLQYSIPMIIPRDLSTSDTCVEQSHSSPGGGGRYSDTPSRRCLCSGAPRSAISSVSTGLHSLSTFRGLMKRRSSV
# hERG protect: hERG (human) protection from proarrhythmic block; Q12809; CHO-hERG, FluxOR thallium flux, dofetilide IC70 present; activation (rescue from dofetilide block), less the hit threshold, % at 10 µM; actives 0.51% (n = 310,000); AID 1511;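 active = activation above the mean of controls blocked by dofetilide plus 5 SD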;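 also: thallium influx through hERG after potassium depolarization seen as dye fluorescence rise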
# KCNQ1 pot: potentiators or activators of human KCNQ1 potassium channel; P51787; CHO-K1 KCNQ1, thallium flux FluxOR fluorescence; hits give high values; B-score at 10 µM; actives 0.35% (n = 310,000); AID 2648;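 active = fluorescence ratio B-score, a plate-corrected score, at least three library SD, with initial intensity B-score within 5 SD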
#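 Schedule – 37 °C overnight plating, 90-min dark dye load, 20-min compound pretreatment · System – stable KCNQ1 CHO-K1 line · Probe or stimulus – thallium- and potassium-containing depolarizing buffer · Measured by – kinetic FluxOR fluorescence, 10 s baseline plus 110 s post-stimulus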
# * marks the source's active call; other numbers are inactive results; i = inactive; / = no result shown. The list is not random: actives were taken first. Their share in the collection is about 4.1%.
SMILES,KCNK9 inh,KCC2 mod,KCNQ1 block,KCNK3 inh,hERG protect,KCNQ1 pot
O=C(NC(=S)NCc1ccco1)c1ccc(Br)cc1,i,/,i,i,-4,i
O=C(NCc1ccc(F)cc1)c1cc2sccc2n1Cc1ccc(F)cc1,-10*,-0.15,i,/,-9,i
CC1(C)CC(=O)C2=C(C1)OC(N)=C(C#N)C2c1cc2c(cc1[N+](=O)[O-])OCO2 (stereo not given),i,-0.12,10*,i,-24,i
COc1ccccc1C(=O)NNC(=O)C(=O)Nc1cccc(Cl)c1C,i,/,i,i,65*,94*
C=C(C)CNC(=S)Nc1nc2c(cc1C(=O)OCC)CCCC2,i,43*,i,i,1,i
Cc1ccc(N2CCN(CC(=O)Nc3c(C(=O)C4CC4)oc4ccccc34)CC2)cc1,/,-0.096,/,/,/,/
Oc1ccc(CNc2ccccc2F)c2cccnc12,i,-0.024,7*,i,-11,i
COc1ccc(N2CCN(C(=O)COC(=O)CSc3ccccc3)CC2)cc1,/,/,/,i,/,/
CC(SCc1ccccc1)C(=O)Nc1ccc(F)cc1 (stereo not given),i,-0.38,i,i,-10,i
Cn1ncc2c(O/N=C(\N)c3ccc(C(C)(C)C)cc3)ncnc21,i,-1.3,i,i,-4,10*
O=C(Nc1cc(Br)c(O)c(Br)c1)c1cccc(NC(=O)c2ccco2)c1,i,/,i,i,-4,i
O=c1[nH]cnc2c1sc1nc(-c3ccccc3)c3c(c12)CCCC3,i,0.017,i,i,-5,i
O=C(COC(=O)c1ccc(S(=O)(=O)N2CCOCC2)cc1)Nc1ccccc1OC(F)F,/,/,/,i,/,/
O=C(NN=C1c2ccccc2-c2ccccc21)c1ccccc1Br,i,14*,i,i,-12,i
COc1ccc(S(=O)(=O)Nc2ccc(O)c3ccccc23)cc1,i,/,i,i,5.1*,i
O=C(Nc1cccc([N+](=O)[O-])c1)NC1CCS(=O)(=O)C1 (stereo not given),i,/,10*,i,-9,i
Cc1ccc(C2c3c(-c4ccccc4O)n[nH]c3C(=O)N2Cc2ccncc2)cc1 (stereo not given),i,/,i,i,12*,i
CCOC(=O)c1nc(NNC(=O)c2ccc([N+](=O)[O-])cc2)sc1C,i,/,i,i,-16,i
Nc1c(C(=O)NCC2CCCO2)sc2nc3c(c(-c4ccco4)c12)CC/C3=C\c1ccco1 (stereo not given),/,0.052,/,-12*,/,/
COc1ccc(S(=O)(=O)N2CCOCC2)cc1C(=O)NC1CCCCCC1,/,/,/,i,/,/
COc1cc(CNCCc2c[nH]c3ccccc23)ccc1OCc1ccc(F)cc1,-7.6*,0.37,i,i,-27,i
CC(C)CN1C(=S)SC(C)(C)C1n1oc(=O)n(-c2ccc(Cl)cc2)c1=O (stereo not given),i,/,15*,-11*,-10,i
Cc1nn(C)c(C)c1CNC(=O)Nc1ccc2c(c1)OCO2,i,-0.074,i,i,7.4*,i
N#Cc1ccc(CSc2nnc(NC(=O)CCc3nc4ccccc4c(=O)[nH]3)s2)cc1,i,/,i,i,-18,i
Cc1[nH]c(=O)[nH]c(=O)c1S(=O)(=O)Nc1ccc(F)cc1Cl,i,/,i,i,-3,i
SMILES,KCNK9 inh,KCC2 mod,KCNQ1 block,KCNK3 inh,hERG protect,KCNQ1 pot
O=C(Nc1ccccc1)C1=C[C@@H](C2CCCCC2)C[C@@H](OCc2ccc(CO)cc2)O1,-7.1*,0.53,i,i,-6,i
CC(=O)c1sc(NC(=O)c2ccc(Cl)cc2)nc1C,i,/,i,i,-5,i
CC(O)Cc1cn([C@@H](CCCCN)C(=O)N2CCNCC2)nn1 (stereo not given in full),i,0.3,i,i,-7,19*
CCOc1cc(N2CCOCC2)c(OCC)cc1NC(=O)CCC1CCCC1,i,0.042,i,i,6.9*,i
C=CC[C@H]1CC(C)=C[C@H](CC=C)N1C(=O)c1cc(COc2ccccc2SC)on1,i,/,8*,i,-13,i
Cc1cc(=O)oc2cc(OCC(=O)N3CCN(C(=O)C4COc5ccccc5O4)CC3)c(Cl)cc12 (stereo not given),i,/,i,i,-12,i
CC(=O)c1c(C)[nH]c(C(=O)Nc2cccc(S(=O)(=O)N3CCCC3)c2)c1C,/,/,/,i,/,/
CC1=Nc2cc(C(=O)N3CCCC3)ccc2Sc2ccc(C)cc21,i,/,i,i,-5,i
O=C(NC(=S)Nc1nc2c(s1)CCCC2)c1ccccc1,i,11*,i,i,-4,i
Cc1ccc(NC(=S)c2nc3ccccc3s2)cc1,i,3.4,i,i,3,i
CC(C)Oc1ccc(CNC(=O)CC(c2ccccc2)c2cc(Cl)ccc2O)cc1 (stereo not given),-7.3*,/,7*,i,-13,i
COCCNC(=O)CN(C(=O)c1ccc(N2CCCC2)nc1)c1ccccc1,i,-2.7,i,i,5.1*,i
Cc1cc(N(C)Cc2ccccc2)nc2cc(O)ccc12,i,/,i,i,-10,i
CCOC(=O)c1cc2nc(Nc3ccc(OC)cc3)sc2s1,i,0.0088,i,i,-9,i
COC(=O)c1cc2c(-c3ccccc3)cc3ccccn3c-2c1C(=O)OC,i,-0.016,i,-8.9*,-6,i
CCOc1ccccc1NC(=O)CC(O)(C(F)(F)F)C(F)(F)F,i,/,6*,i,-10,i
COCCCNC(=O)Cn1cc(/C=C(\C#N)C(=O)NC2CC2)c2ccccc21,i,/,i,i,-6,i
N#C/C(=C\c1ccc(O)c(Br)c1)C(=O)N1CCCCC1,i,/,i,i,-2,i
Cc1ccc(NC(=O)c2cc(-c3ccccc3)nn2-c2ccccc2)c(Br)c1,i,0.37,i,i,-2,i
O=C(CN1CCN(S(=O)(=O)c2ccccc2)CC1)Nc1ccc(Cl)c([N+](=O)[O-])c1,i,/,i,i,-9,i
COc1ccc(C2CC(C)(c3ccc(OC)cc3)Nc3ccccc3N2)cc1 (stereo not given),i,0.93,i,i,-5,i
COc1ccc(OCC(=O)Nc2cc(S(=O)(=O)N3CCCC3)ccc2Cl)cc1,/,/,/,i,/,/
CC(C)CCOc1ccc(C(=O)NCC(c2ccco2)N(C)C)cc1 (stereo not given),i,/,i,i,-12,i
COc1ccc(CCNC(=O)CSc2cn(Cc3ccccc3)c3ccccc23)cc1OC,i,-1.3,i,i,-6,i
CC(C)C(=O)Nc1ccc(NC(=S)NC(=O)c2cc3ccccc3o2)cc1,i,0.53,i,i,-7,i
